According to ChEMBL document CHEMBL4665889, “Design, Synthesis, and Pharmacological Characterization of a Neutral, Non-Prodrug Thrombin Inhibitor with Good Oral Pharmacokinetics” (J Med Chem, 2020):
pIC50: −log10 of the molar value. Activity calls are given as the source filed them. The calls are words filed in the database; no cut-off is given here.

Key:
[1] = Volume of distribution at steady state in Wistar Hannover rat at 0.3 to 0.5 mg/kg, iv by LC-MS/MS analysis; type: ADME, organism-based; details: in vivo, dose 0.3-0.5 mg/kg, time <=24 hrs, read-out: Vdss
Procedure, shortened: (§1)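 Male Wistar Hannover rats, catheterized under isoflurane; one day later iv injection into lateral tail vein at 0.3 to 0.5 mg/kg in plasma containing 2% DMSO. Blood sampled via catheter from 0.033 to 24 h. Plasma precipitated with acetonitrile, analysed by LC-MS/MS (10 mM ammonium acetate pH 3.0/acetonitrile gradient). PK parameters calculated from plasma concentrations.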

[2] = Permeability from apical to basolateral side in human Caco2 cells incubated for 2 hrs by LC-MS/MS analysis; type: ADME, cell-based; details: Caco-2
Procedure, shortened: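 Caco-2 cells grown 15 d on 0.4 μm inserts, TEER ≥600 Ω. Compound (DMSO stock diluted 100-fold) in HBSS pH 7.4 with 10 mM HEPES and 20 mM glucose, added apically or basolaterally. Incubated 2 h at 37 °C and analysed by LC-MS/MS. Papp = (Vr/P0)·(1/S)·(P2/t); mean and SD.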

[3] = Protein binding in rat plasma; type: ADME, cell-free; details: read-out: PPB (converted)
[4] = target: Prothrombin (Rattus norvegicus, UniProt P18292); assay: Inhibition of thrombin in rat plasma; type: cell-free
[5] = MRT in Wistar Hannover rat at 0.3 to 0.5 mg/kg, iv by LC-MS/MS analysis; type: ADME, organism-based; details: in vivo, dose 0.3-0.5 mg/kg, time <=24 hrs; procedure, shortened: as §1
[6] = target: Coagulation factor X (Homo sapiens) (UniProt P00742); assay: Inhibition of purified human plasma factor-10a up to 20 uM using Boc-Ile-Glu-Gly-Arg-AMC substrate incubated for 30 mins by fluorescence based assay; details: dose microM <=20, time 30.0 min
Procedure, shortened: (§2)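 Final levels: thrombin 0.02 nM; FXa 1.3 nM; FXIa 0.15 nM; plasmin 1.2 nM (substrate 50 μM); tPA 2 nM; kallikrein 0.2 nM; trypsin 0.1 nM; other AMC substrates 5 μM. FVIIa 0.5 pM coupled with tissue factor, factor X 12 nM, FXa substrate 50 μM.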

[7] = Inhibition of thrombin in dog plasma; type: cell-free; details: Canis lupus familiaris
[8] = AUC/dose in Wistar Hannover rat at 0.3 to 0.5 mg/kg, iv by LC-MS/MS analysis; type: ADME, organism-based; details: in vivo, dose 0.3-0.5 mg/kg, time <=24 hrs; procedure, shortened: as §1
[9] = target: Plasminogen (Homo sapiens) (UniProt P00747); assay: Inhibition of purified human plasma plasmin up to 20 uM using MeOSuc-Ala-Phe-Lys-AMC substrate incubated for 30 mins by fluorescence based assay; details: dose microM <=20, time 30.0 min; procedure, shortened: as §2
[10] = target: T1, Nuclear receptor subfamily 1 group I member 2 (Homo sapiens, UniProt O75469); assay: Activation of human PXR human hepatocytes assessed as induction of CYP3A4 mRNA expression incubated for 48 hrs by qPCR analysis; type: ADME, tissue-based, Hepatocyte
T1 sequence (O75469 whole entry): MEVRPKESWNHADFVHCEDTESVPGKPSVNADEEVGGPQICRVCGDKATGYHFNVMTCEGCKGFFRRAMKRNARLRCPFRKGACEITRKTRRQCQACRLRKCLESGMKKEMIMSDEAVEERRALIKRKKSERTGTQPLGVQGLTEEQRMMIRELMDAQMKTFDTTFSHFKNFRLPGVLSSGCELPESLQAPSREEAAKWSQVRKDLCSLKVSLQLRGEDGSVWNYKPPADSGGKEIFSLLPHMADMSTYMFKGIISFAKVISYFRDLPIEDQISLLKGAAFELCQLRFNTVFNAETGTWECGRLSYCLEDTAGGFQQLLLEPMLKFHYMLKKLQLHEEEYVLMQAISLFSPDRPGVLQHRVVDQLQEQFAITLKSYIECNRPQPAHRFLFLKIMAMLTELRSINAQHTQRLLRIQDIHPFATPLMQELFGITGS
Procedure, shortened: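 Human hepatocytes in collagen sandwich, cultured 1 d, then treated with eight 1:3 serial concentrations for 2 consecutive days with daily media change. mRNA isolated on magnetic beads, reverse transcribed, and quantified by TaqMan qRT-PCR against actin/tubulin. Fold induction over vehicle by ΔΔCt; NOEL reported.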

[11] = target: Trypsin (Homo sapiens) (UniProt P07477+P07478+P35030); assay: Inhibition of purified human plasma trypsin up to 20 uM using Boc-Ile-Glu-Gly-Arg-AMC substrate incubated for 30 mins by fluorescence based assay; type: protein assay; details: dose microM <=20, time 30.0 min; procedure, shortened: as §2
[12] = Protein binding in human plasma; type: ADME, cell-free; details: read-out: PPB (converted)
[13] = Blood clearance in Wistar Hannover rat at 0.3 to 0.5 mg/kg, iv by LC-MS/MS analysis; type: ADME, organism-based; details: whole blood, dose 0.3-0.5 mg/kg, time <=24 hrs; procedure, shortened: as §1

Coagulation factor X (Homo sapiens), sequence (P00742 41-179 limits assumed): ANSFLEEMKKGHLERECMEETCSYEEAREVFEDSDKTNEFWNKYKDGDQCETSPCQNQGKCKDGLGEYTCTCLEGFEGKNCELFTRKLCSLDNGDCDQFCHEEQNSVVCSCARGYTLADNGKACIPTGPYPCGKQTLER
Coagulation factor X (Homo sapiens), sequence (P00742 235-488 limits assumed): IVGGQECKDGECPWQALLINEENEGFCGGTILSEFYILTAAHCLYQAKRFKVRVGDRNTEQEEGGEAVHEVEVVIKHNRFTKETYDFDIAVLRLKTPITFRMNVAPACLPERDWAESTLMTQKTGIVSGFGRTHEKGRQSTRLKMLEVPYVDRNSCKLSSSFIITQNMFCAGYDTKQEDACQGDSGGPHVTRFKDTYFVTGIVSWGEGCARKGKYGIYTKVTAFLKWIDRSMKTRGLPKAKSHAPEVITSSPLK
Plasminogen (Homo sapiens), sequence (P00747 97-580 limits assumed): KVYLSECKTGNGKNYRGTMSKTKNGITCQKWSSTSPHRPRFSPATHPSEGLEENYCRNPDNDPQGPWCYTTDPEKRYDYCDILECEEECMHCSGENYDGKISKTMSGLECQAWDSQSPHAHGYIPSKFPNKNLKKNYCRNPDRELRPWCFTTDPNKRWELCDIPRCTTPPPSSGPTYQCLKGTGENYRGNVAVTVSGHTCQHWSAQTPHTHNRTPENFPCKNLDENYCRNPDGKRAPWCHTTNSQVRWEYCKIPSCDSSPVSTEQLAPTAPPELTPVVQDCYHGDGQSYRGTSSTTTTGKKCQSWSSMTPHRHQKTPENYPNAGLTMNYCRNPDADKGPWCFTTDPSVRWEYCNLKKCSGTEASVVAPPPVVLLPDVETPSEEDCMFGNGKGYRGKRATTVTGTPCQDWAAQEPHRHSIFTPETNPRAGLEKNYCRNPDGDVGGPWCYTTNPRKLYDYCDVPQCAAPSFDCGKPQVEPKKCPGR
Plasminogen (Homo sapiens), sequence (P00747 581-810 limits assumed): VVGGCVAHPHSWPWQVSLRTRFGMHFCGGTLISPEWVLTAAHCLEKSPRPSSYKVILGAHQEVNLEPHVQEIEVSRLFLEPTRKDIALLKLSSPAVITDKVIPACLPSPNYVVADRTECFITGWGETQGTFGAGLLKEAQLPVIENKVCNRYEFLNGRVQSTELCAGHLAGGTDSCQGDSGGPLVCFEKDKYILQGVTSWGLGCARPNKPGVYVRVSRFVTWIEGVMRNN

With `COc1cc(C(=O)N2C[C@H](C)OC[C@@H]2CCO)cc2nc(N[C@H](CF)c3cccc(Cl)c3)oc12` the Vd [1] was 3.5 L/kg, the Papp A→B at 2 h [2] was 131 nm/s and the fraction unbound [3] was 0.22. The pIC50 [4] was 8.00, the MRT [5] was 1.2 h and the inhibition [6] was “inactive”. The pIC50 [7] was 8.19, the AUC/dose [8] was 0.34 kg·h/L and the inhibition [9] was “inactive”. The NOAEL [10] was > 10000 ng/mL, the inhibition [11] was “inactive” and the fraction unbound [12] was 0.22. It also gave a clearance [13] of 3.1 L/h/kg.
